RAD54 branch – inhibitors of human RAD54 branch migration, primary screen, biochemical, fluorescence, single point | DNA repair and recombination protein RAD54-like (Homo sapiens), Q92698 | RAD54 Holliday junction branch migration, FAM/BHQ fluorescence | inhibition, % at 10.4 µM | 0.14% of 360,000 active;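 active = mean normalized replicate activity at least 40 and at least half of replicates scoring 40 or more; inconclusive = only one of the two criteria met; inactive = mean below 40 and under half of replicates reaching 40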;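 also: 0% = median of neutral control wells and 100% = median of positive control wells; inhibitors cause a drop in the FAM fluorescence signal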
Target sequence (Q92698 whole entry, looked up): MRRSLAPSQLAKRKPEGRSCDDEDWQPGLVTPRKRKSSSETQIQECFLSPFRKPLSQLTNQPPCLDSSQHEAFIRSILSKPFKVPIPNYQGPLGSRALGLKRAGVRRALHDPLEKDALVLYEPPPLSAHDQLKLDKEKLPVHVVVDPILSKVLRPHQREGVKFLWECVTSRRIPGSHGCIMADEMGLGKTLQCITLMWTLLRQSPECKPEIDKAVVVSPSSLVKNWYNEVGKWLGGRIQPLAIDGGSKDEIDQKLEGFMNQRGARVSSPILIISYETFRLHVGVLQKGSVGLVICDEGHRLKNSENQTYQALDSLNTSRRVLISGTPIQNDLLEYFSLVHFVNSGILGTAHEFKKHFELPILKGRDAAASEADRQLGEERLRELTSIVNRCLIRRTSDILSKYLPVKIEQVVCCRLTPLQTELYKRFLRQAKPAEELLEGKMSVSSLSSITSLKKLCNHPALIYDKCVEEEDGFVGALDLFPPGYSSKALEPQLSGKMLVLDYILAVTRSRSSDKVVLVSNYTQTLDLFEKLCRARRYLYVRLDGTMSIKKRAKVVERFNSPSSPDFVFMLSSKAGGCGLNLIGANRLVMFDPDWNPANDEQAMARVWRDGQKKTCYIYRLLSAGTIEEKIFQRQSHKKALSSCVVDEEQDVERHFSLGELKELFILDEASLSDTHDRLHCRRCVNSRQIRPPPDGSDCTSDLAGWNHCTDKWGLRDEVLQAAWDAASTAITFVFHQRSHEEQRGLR
S100A4 inh HTS – inhibitors of S100A4-myosin IIA peptide binding, primary screen, biochemical, fluorescence polarization, TAMRA-MyoIIA peptide; 0.14% of 360,000 active; inhibition, % at 10.7 µM; Protein S100-A4 (Homo sapiens), P26447;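 active = mean inhibition of at least 70% across replicates, with every replicate also reaching that level; inconclusive = mean inhibition reaches 70% but some replicates fall short; inactive = mean inhibition below 70%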
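incubation = readout 5 min after mixing, signal stable up to 60 min | system = S100A4 monomer protein | buffer or medium = HEPES pH 7.2 with CaCl2, KCl, NaCl, DTT, Triton | benchmarks = neutral control DMSO, positive control TFP | also added = fluorescent myosin IIA peptide, 5 nM | compound dosing = one concentration per compound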
RAD52 inh – RAD52 DNA annealing inhibitors, primary screen, biochemical, FRET, single point, set 2; recombinant RAD52 DNA annealing, FRET fluorescence; inhibition, % at 18.7 µM; 0.46% of 360,000 active; AID 651710, 2012;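 active = every replicate showing at least 50% inhibition; inconclusive = mean inhibition at least 50% but not in every replicate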
INS-1E GSIS act – GLuc luminescence reporter in INS-1E cells, primary screen for activators of glucose-dependent secretion of insulin | INS-1E GLuc reporter insulin secretion, 2-3 h | activation, % at 16.6 µM | 0.61% of 370,000 active | AID 743287, 2014;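 active = lowest replicate activation of at least 40%, so every replicate reaches that level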;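 also: 0% = median of neutral control wells and 100% = median of IBMX positive control wells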
MLL AF4-AF9 inh – inhibitors of AF4 peptide binding to AF9, primary screen, biochemical, AlphaScreen, biotin-AF4 peptide, FLAG-AF9, single point; 0.47% of 350,000 active; inhibition, % at 10 µM; Protein AF-9 (Homo sapiens), P42568;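 active = every replicate reaching a set inhibition limit, whatever the replicate mean, cut at about 25% in these data; inconclusive = mean inhibition reaches that limit but some replicates miss it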;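 also: 0% = plate neutral control median and 100% = total signal loss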
Rad54 DNA ctr – DNA binding of candidate compounds, dose response, artefact control for RAD54 inhibitor project, biochemical, fluorescence polarization, cherry-pick; shares compounds with RAD54 branch; Acridine orange-DNA displacement, 20 min; AC50, µM (series often up to 35 µM), without a hit: top-dose activity change, negative = DNA binding; 8% of 460 active;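 active = signal drop giving an AC50 within twice the top valid tested concentration of each sample, actives reach about 35 µM in these data; inactive = activity opposite to expected, plus the rest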;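 also: polarization loss reports compound binding to salmon sperm DNA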
DNA binder FP – DNA-binding compounds via dye displacement, dose response, artefact control for RAD52 inhibitor project, biochemical, fluorescence polarization, cherry-pick; shares compounds with RAD52 inh; Salmon sperm DNA/acridine orange FP displacement; AC50, µM; 8% of 1,000 active; AID 652128, 2013;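 active = fitted half-maximal concentration for signal loss at or below twice the highest dose tested, in every separate run, actives reach about 64 µM in these data; inconclusive = runs disagree, or flat partial signal loss, or poor fit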
The depositor's hits bear a star; i = inactive; ? = inconclusive; · = not tested or not shown. This is a sample that favours compounds with a hit; in the whole collection about 1.3% have one here.

SMILES	RAD54 branch	S100A4 inh HTS	RAD52 inh	INS-1E GSIS act	MLL AF4-AF9 inh	Rad54 DNA ctr	DNA binder FP
O=C(c1cccnc1)N1CC(=O)N2[C@H](CO)[C@@H](c3ccc(-c4ccc(F)cc4)cc3)[C@H]2C1	·	-13	-9	-6	15	·	·
COc1ccc(OC)c2sc(N(CCN(C)C)C(=O)c3ccc4ccccc4c3)nc12	69*	3	93*	-12	28*	5%	i
Cc1cc(-c2cc(NC=O)c3ncc(-c4cccc(C(=O)NCCN(C)C)c4)n3c2)cc(C)c1O	62*	5	92*	·	21	-4%	i
Nc1cc2ccncc2c2ccccc12	70*	-7	60*	-10	-1	-14%	i
COc1ccc(NCC(O)Cn2c(C)c(C)c3ccccc32)cc1 (centres undefined)	·	2	5	1	21	·	·
COc1cccc2sc3cc(NCCCN4CCOCC4)ccc3c(=O)c12	78*	-3	62*	20	·	3%	i
O=C(CN1CCCCC1)n1c2ccccc2c2ccccc21	100*	8	61*	6	·	2%	i
CC(C)OCC(O)CN1CCN(CCN2C(=O)c3cccc4cccc(c34)C2=O)CC1 (centres undefined)	79*	-5	93*	1	2	-13%	i
O=C(N/N=C/c1ccc(F)cc1)c1cc(-c2ccc3c(c2)OCO3)n[nH]1	8	-2	-11	·	1	·	·
CN(C)CCCN(C(=O)CCOc1ccccc1)c1nc2ccc(F)cc2s1	65*	16	89*	45*	5	-16%	i
C[C@@H]1CN([C@H](C)CO)C(=O)c2cc(C#Cc3cccc(F)c3)cnc2O[C@@H]1CN(C)CC1CC1	·	·	·	4	·	·	·
CCCN(CCC)CCCNC(=S)Nc1ccc2nc(N3CCN(C)CC3)cc(C)c2c1	63*	0	75*	31	17	-9%	i
CCC(=O)N1CC[C@@H]2[C@@H](CO)Nc3ccc(C#Cc4cccc(OC)c4)cc3[C@@H]21	·	·	·	19	·	·	·
CC(=O)Nc1cc(-c2cccc(C(=O)NCCN(C)C)c2)cn2c(-c3ccc(C(C)=O)cc3)cnc12	101*	-2	71*	21	5	-18%	i
CCOC(=O)c1cnc2ccc(OCC)cc2c1NCCCN1CCOCC1	101*	-2	70*	·	1	-4%	i
O=c1c2ccccc2oc2cc(NCCCn3ccnc3)ccc12	18	7	-11	9	-36	·	·
CCOC(=O)c1cnc2c(Cl)cccc2c1NCCCN1CCOCC1	?	-1	16	12	-1	-22%	·
C=CCn1c(-c2csc(-c3ccccc3)n2)n[nH]c1=S	-6	·	·	-2	·	·	·
Cc1ccccc1S(=O)(=O)N[C@@H]1CC[C@H](CCn2cc(Cc3ccccc3)nn2)O[C@@H]1CO	1	-6	-3	-3	0	·	·
C[C@@H]1CN([C@H](C)CO)C(=O)c2cc(NC(=O)Nc3ccc(C(F)(F)F)cc3)ccc2O[C@@H](C)CCCCO[C@H]1CN(C)Cc1ccc2c(c1)OCO2	2	-1	44	20	9	·	·
CN1C(=CC=C2C=C(I)C(=O)C(I)=C2)C(C)(C)c2ccccc21	-20	-1	-16	-36	-2	·	·
CC(=O)N1[C@@H]2c3ccc(C4=CCCC4)c(=O)n3C[C@@H]2[C@@H](CO)[C@@H]1C(=O)Nc1ccccc1	23	-10	-5	14	-20	·	·
CN(C)CCNC(=O)c1cccc(-c2cnc3c(NC=O)cc(-c4cccs4)cn23)c1	63*	-6	68*	·	17	-17%	i
COc1cc2ccccc2cc1C(=O)N(CCN(C)C)c1nc2c(OC)ccc(OC)c2s1	60*	6	94*	-25	50*	-5%	i
O=S(=O)(c1ccc(F)cc1)N1CCCCN2[C@H](C1)[C@H](c1ccc(C#CC3CCCC3)cc1)[C@@H]2CO	2	14	12	·	-6	·	·
SMILES	RAD54 branch	S100A4 inh HTS	RAD52 inh	INS-1E GSIS act	MLL AF4-AF9 inh	Rad54 DNA ctr	DNA binder FP
CC(=O)c1ccc(NC(=O)C[n+]2ccc(N(C)C)cc2)cc1	1	-2	3	0	-5	·	·
CN(C)CCNC(=O)c1cccc(-c2cnc3c(NC=O)cc(-c4ccccc4F)cn23)c1	63*	-2	96*	·	13	6%	i
NC(=O)c1c(NC(=O)C(=O)N2CCOCC2)sc2c1CCCC2	-6	1	-11	1	-2	·	·
Cc1ccc(C(C(=O)NC(C)(C)C)N(CCCN2CCOCC2)C(=O)c2ccc(-c3ccccc3)[nH]2)o1 (centres undefined)	·	-1	0	3	2	·	·
COCC(=O)Nc1ccc2c(c1)OC[C@@H](C)N(C(=O)CC1CC1)C[C@@H](C)[C@H](OC)CN(C)C2=O	-9	-1	3	6	0	·	·
CCN(CC)CCCNC(=O)c1cc2c(-c3cccc(OC)c3)nn(C)c2s1	73*	-2	92*	-4	4	i	i
Cc1cc(OC(=O)c2cc(Cl)ccc2Cl)c([N+](=O)[O-])c(=O)[nH]1	-8	-5	0	5	-4	·	·
CCN1CCN(c2cc(C)c3cc(NC(=S)N4CC(C)CC(C)C4)ccc3n2)CC1 (centres undefined)	?	2	52*	-8	7	-9%	i
CCCCNC(=S)NCC(c1ccccc1)c1c[nH]c2ccccc12 (centres undefined)	-6	35	-20	-33	1	·	·
c1cc2ccc3ccc(CN4CCOCC4)c4ccc(c1)c2c34	38	·	·	0	·	·	·
CCN1CCCC1CNC(=O)c1ccc2c(c1)NC(=O)/C(=C\c1ccc(OC)c(OC)c1)S2 (centres undefined)	69*	-7	73*	10	40*	-3%	i
CN(C)CCNC(=O)c1cccc(-c2cnc3c(NC=O)cc(-c4ccc(C(=O)N5CCOCC5)cc4)cn23)c1	?	3	63*	·	5	-5%	i
C[C@H](CO)N1C[C@H](C)[C@@H](CN(C)C(=O)Nc2ccc(F)cc2)Oc2ccc(N(C)C)cc2CC1=O	0	-10	10	-3	0	·	·
